Where only a bound is given, the exact number is not on record here.

As a reminder, the IC50 is the concentration at which inhibition is half-maximal.

Experiment [1] deals with Cavia porcellus. As to the kind of experiment: In vivo bronchodilator effect on histamine-induced bronchospasm in anaesthetized guinea pigs at 100 ug intravenous dose. It counts as functional.
Experiment [2] concerns the target T1, Phosphodiesterase 4A (Sus scrofa, UniProt O77823).
T1 sequence (O77823 whole entry): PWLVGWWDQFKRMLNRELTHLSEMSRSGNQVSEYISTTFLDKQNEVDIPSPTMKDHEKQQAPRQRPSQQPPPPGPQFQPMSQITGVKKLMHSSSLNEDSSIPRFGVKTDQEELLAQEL
Put plainly: Inhibitory potency against pig aortic PDE IV. An outline of the steps:
(§1)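 Pig aortic PDE isozymes were separated by DEAE-trisacryl anion-exchange chromatography. PDE III was assayed in the presence of rolipram (10 µM) and PDE IV in the presence of siguazodan (10 µM) to exclude cross-contamination.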

The target in experiment [3] is T2, Phosphodiesterase 4 (Homo sapiens, UniProt P27815+Q08499+Q07343+Q08493). Put plainly: Inhibition of solubilized eosinophil PDE IV. In kind it is protein assay, Cavia porcellus.
The subject of experiment [4] is Cavia porcellus. As to the kind of experiment: In vivo bronchodilator effect on histamine-induced bronchospasm in anaesthetized guinea pigs at 200 ug intravenous dose. In kind it is functional.
Experiment [5] is described as follows: Inhibitory potency against pig aortic PDE III. On the set-up: species or system Sus scrofa. An outline of the steps: as §1
Experiment [6] has as its system Cavia porcellus. Put plainly: In vivo bronchodilator effect on histamine-induced bronchospasm in anaesthetized guinea pigs at 20 ug intravenous dose. In kind it is functional.
For experiment [7], the species on record is Cavia porcellus. Put plainly: Inhibition of superoxide O2-generation from guinea pig peritoneal eosinophils. In kind it is functional. In outline: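 Guinea pig peritoneal eosinophils (10^6/well) were incubated for 45 min at 37 °C in HBSS with p-iodonitrotetrazolium violet (0.5 mg/mL). Superoxide was measured as SOD-inhibitable dye reduction: cells were pelleted and dissolved overnight at room temperature in DMSO/0.6 M HCl, and absorbance was read at 492 nm.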

Experiment [8] has as its target T2, Phosphodiesterase 4. Put plainly: Inhibition of guinea pig PDE IV. To be noted: target entry is the homologue from another species. In kind it is protein assay, Cavia porcellus.
Experiment [9] concerns the target Phosphodiesterase 1 (Sus scrofa). As to the kind of experiment: Inhibitory potency against pig aortic PDE I.
Experiment [10] deals with Cavia porcellus. As to the kind of experiment: In vivo bronchodilator effect on histamine-induced bronchospasm in anaesthetized guinea pigs at 50 ug intravenous dose. It counts as functional.
Experiment [11] deals with Cavia porcellus. Put plainly: In vivo bronchodilator effect on histamine-induced bronchospasm in anaesthetized guinea pigs at 10 ug intravenous dose. It counts as functional.

As for `COc1ccc(C(=O)Nc2c(Cl)cccc2Cl)cc1OC1CCCC1`, the Duration is on record as 34 min in experiment [1] and 30 min in experiment [4]. Also, the Reduction came out at 48% in experiment [1] and 55% in experiment [6]. Moreover, the IC50 is 0.023 µM in experiment [2]; 0.005 µM in experiment [3]; greater than 1000 µM in [5]; 0.53 µM in experiment [7]; 0.023 µM in [8].
For the compound `COc1ccc(C(=O)Nc2c(F)cccc2F)cc1OC1CCCC1`, the Duration in experiment [1] amounted to 18 min; in experiment [4] it was 48 min. The Reduction was 29% in experiment [1] and 54% in experiment [6]. The IC50 in [2] is 0.07 µM; in experiment [3] it was 0.018 µM; in experiment [9], greater than 1000 µM; in [5], greater than 1000 µM; in experiment [7] it was 0.58 µM; in [8] it was 0.066 µM.
Turning to `COc1ccc(C2CNC(=O)C2)cc1OC1CCCC1` (stereo not given) [ROLIPRAM], the Duration is on record as 29 min in experiment [6], 38 min in experiment [10] and 15 min in experiment [11]. Also, the values for the Reduction in experiment [6], in experiment [10] and in experiment [11] were 48%, 58% and 15%, respectively. In experiment [7], this compound came in with an IC50 of 0.16 µM.
For `COc1ccc(C(=O)Nc2c(Cl)cncc2Cl)cc1OC1CCCC1`, the figures for the Reduction in [6], in [10] and in [11] were 56%, 78% and 36%, respectively. Further, half-maximal inhibition in [7] (IC50) required 0.024 µM.
As for `COc1ccc(C(=O)Nc2ccccc2)cc1OC1CCCC1`, the IC50 is 2.6 µM in experiment [2]; 0.145 µM in experiment [3]; greater than 1000 µM in experiment [5]; greater than 10 µM in experiment [7]; 2.566 µM in experiment [8]. In [4], this compound returned a Duration of 6 min. The Reduction in experiment [6] is on record as 32%.
Turning to `CCCCOc1cc(C(=O)Nc2c(Cl)cncc2Cl)ccc1OC`, the Duration in experiment [1] was determined as 34 min; in experiment [4] it was 32 min. In addition, the results for the Reduction in experiment [1] and in experiment [6] were 52% and 78%, respectively. The IC50 in [2] worked out at 0.008 µM; in [3] it was 0.0025 µM; in [7], 0.48 µM; in [8], 0.0085 µM.
